Drawing on PubChem BioAssay, this text covers growth inhibition for 24 compounds.

Calls of active or inactive are those of the source.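 Rule for the calls: active = growth inhibition above a set limit, 3 SD over mean compound inhibition, in both replicates (cut at about 43% in these data); inconclusive = above the limit in only one replicate; inactive = at or below the limit in both replicates.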

This assay is described as follows: Restrictive medium S. cerevisiae growth inhibition, OD615, pilot screen of yeast lifespan reduction project, restrictive growth control (AID 706).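 Note: modified DeaD lifespan yeast strain shifted to restrictive glucose medium.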 The note with it: OD615, 48 h, at 10 µM, stronger effect = higher value. In short, it runs like this:
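Material: engineered S. cerevisiae DeaD strain / Medium: glucose-based CSMM-D restrictive medium / Compound: single dose of 10 µM compound final, 0.25% DMSO / Timing: 4 h pre-incubation, 48 h exposure at 30 °C / Technique: OD615 absorbance reading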
As to `COc1cccc(NC(=O)C2CCCN(S(=O)(=O)c3cccc4cccnc34)C2)c1` (centres undefined), the growth inhibition is -6.68% (inactive).
With `CCc1nnc(NC(=O)COC(=O)CN2C(=O)c3ccccc3C2=O)s1` the figure was 1.2% (inactive); with `O=C(C1CCN(c2nnc(-n3cccc3)s2)CC1)N1CCc2ccccc2C1`, 1.25% (inactive); with `Cc1c(C(=O)NC2CC2)oc2ccc(S(=O)(=O)N3CCCCCC3)cc12`, 6.7% (inactive).
On to `Cc1sc2nc(SCC(=O)NCCO)n(C)c(=O)c2c1C`, for which the growth inhibition is -20.8% (inactive).
`S=c1[nH]nc(-c2ccccc2)n1C1C=CCCC1` (centres undefined): the growth inhibition was -1.09% (inactive).
With `c1ccc(N2CCN(Cc3cn4cccnc4n3)CC2)cc1` the figure was -6.25% (inactive).
With `CCCCc1ccc(NC(=O)C2CCCO2)cc1` (centres undefined) the figure was 2.07% (inactive).
Next, `Cc1[nH]c2ccccc2c(=O)c1CN1CCCCC1`: -15.9% (inactive); `Cc1ccccc1-n1c(Cn2c(=O)sc3ccccc32)nnc1SCC(=O)N1CCCC1`: 6.39% (inactive).
Consider `COc1ccccc1-n1c(=O)[nH]c2c(C(N)=O)nc(CC(C)C)nc21`, for which the growth inhibition was -13.4% (inactive).
Next, `Cc1ccccc1-c1nc(CN2CCC(C(=O)N3CCC(C(N)=O)CC3)CC2)c(C)o1`: 3.29% (inactive).
With `CCCCN(CC)CCCNC(=O)c1cc2c(=O)n(C)c3ccccc3c2n1C` the figure was -1.18% (inactive); with `Cc1nn(-c2ccc(F)cc2)c2c1cc(C#N)c1nc3ccccc3n12`, 8.66% (inactive); with `CCCn1c(OC)nc2c1c(=O)n(C)c(=O)n2C`, -9.12% (inactive).
As to `CCOC(=O)Cc1ccc(NS(=O)(=O)c2ccc(SC)cc2)cc1`, the growth inhibition was -1.98% (inactive).
Next, `CC(C)Sc1nc2c(c(=O)n1-c1ccc(F)cc1)SCC2`: -19.7% (inactive); `COc1cccc(C2CC(c3c(Cl)cccc3Cl)n3nc(N)nc3N2)c1` (centres undefined): 9.22% (inactive).
On to `Cc1cccc(OCCNC(=O)c2ncn[nH]2)c1`, for which the growth inhibition is -4.79% (inactive).
Next, `COc1ccc(S(=O)(=O)N2CCN(c3ccc(C)cc3C)CC2)cc1OC`: 4.36% (inactive); `CS(=O)(=O)NCCSCc1c(F)cccc1Cl`: -2.41% (inactive).
Next, `CC(C)CCNC(=O)Cn1c(NCCC(C)C)nc2c1c(=O)n(C)c(=O)n2C`: -0.68% (inactive); `CCOC(=O)N1CCC(NC(=O)C2CCCN(C(=O)c3cc4sccc4n3C)C2)CC1` (centres undefined): -12.6% (inactive).
Next, `CCOC(=O)N1CCC(NC(=O)c2cc(C(=O)NC3CCCC3)ccc2CO)CC1`: -3.18% (inactive).
